Screening data deposited in PubChem BioAssay by The Scripps Research Institute Molecular Screening Center.
MBD2 DNA inh: inhibitors of MBD2 binding to methylated DNA, primary screen, biochemical, TR-FRET, DNA-binding domain, human; MBD2 binding to methylated oligonucleotide; inhibition, % at 4.4 µM; hit rate 0.31% among 370,000; Methyl-CpG-binding domain protein 2 (Homo sapiens), Q9UBB5; in the data active means inhibition above about 13%
Rin1 Abl inh: inhibitors of Rin1-Abl protein binding, primary screen, biochemical, TR-FRET | Tyrosine-protein kinase ABL1 (Homo sapiens) + Ras and Rab interactor 1 (Homo sapiens), … | AID 588664, 2011 | hit rate 0.4% among 360,000 | inhibition, % at 7.35 µM; in the data active means inhibition above about 5%, passing the limit was not always enough
UHRF1 binding: UHRF1 methylated DNA binding inhibitors, primary screen, counter-screen for MBD2 inhibitor project, biochemical, TR-FRET, human UHRF1, single concentration; E3 ubiquitin-protein ligase UHRF1 (Homo sapiens), Q96T88; UHRF1 binding to methylated oligo; inhibition, % at 4.4 µM; hit rate 0.75% among 370,000; in the data active means inhibition above about 21%;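 further: UHRF1 SRA domain binding a hemimethylated CpG hairpin DNA probe; 0% = median of test compound wells and 100% = reference inhibitor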
LEDGF integ inh: blockers of LEDGF/p75-dependent integrase strand transfer – biochemical, TR-FRET, high throughput, primary screen; HIV-1 integrase (with human LEDGF/p75); inhibition, % at 3.7 µM; TR-FRET IN-LEDGF/p75 DNA integration, Eu/Cy5; hit rate 0.64% among 370,000; AID 743269, 2014;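 active means inhibition above the screen-wide mean plus 3 SD, cut at about 13% in these data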;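 further: signal is the Cy5 over europium emission ratio at 671 and 618 nm; 0% = plate median of compound wells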
TDP2 inh: human TDP2 enzyme inhibitors, primary screen, biochemical, epi absorbance, recombinant enzyme; Tyrosyl-DNA phosphodiesterase 2 (Homo sapiens), O95551; T5PNP hydrolysis, p-nitrophenol absorbance 415 nm; inhibition, % at 12.8 µM; hit rate 0.34% among 370,000; AID 720702, 2013;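 active means inhibition above the mean of all tested compounds plus 3 SD, set per campaign, cut at about 25% in these data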;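 further: 0% = DMSO with enzyme and 100% = buffer with substrate but no TDP2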
Target sequence (O95551 whole entry, looked up): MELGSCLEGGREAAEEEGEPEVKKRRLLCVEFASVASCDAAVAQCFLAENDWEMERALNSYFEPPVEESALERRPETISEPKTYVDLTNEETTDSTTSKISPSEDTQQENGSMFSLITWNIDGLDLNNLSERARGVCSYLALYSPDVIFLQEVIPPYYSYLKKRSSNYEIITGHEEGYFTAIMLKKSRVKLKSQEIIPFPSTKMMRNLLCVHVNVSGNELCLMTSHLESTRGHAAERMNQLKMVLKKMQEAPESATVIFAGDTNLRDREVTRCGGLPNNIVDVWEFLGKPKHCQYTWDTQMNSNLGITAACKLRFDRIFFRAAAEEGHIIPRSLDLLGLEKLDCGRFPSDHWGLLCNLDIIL
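System – recombinant human TDP2 · Amount – 120 nM TDP2 per well · Buffer or medium – Mg2+-containing Tris-HCl buffer, pH 7.5 · Reagent – T5PNP substrate, 5 mM · Dosing – 12.8 µM single point, 1% DMSO · Incubation – 2 h at 37 °C · Measured by – epi absorbance · Read-out basis – percent inhibition · Benchmarks – high control without enzyme, low control DMSO plus TDP2 · Repeats – singlicate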
Rin1-Abl confirm: Rin1-Abl binding inhibitor retest, confirmation, biochemical, TR-FRET. shares compounds with Rin1 Abl inh. purified proteins. inhibition, % at 7.35 µM. hit rate 49% among 1,300. AID 602124, 2011
GFP quencher: GFP fluorescence inhibitors and quenchers, artefact control for Rin1-Abl interaction inhibitor project, biochemical; shares compounds with Rin1 Abl inh; inhibitors/quenchers counterscreen; inhibition, % at 6.75 µM; hit rate 8.5% among 1,300;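 further: ABL1-eGFP fusion protein alone without its partner RIN1-SBP; 0% = protein with vehicle and 100% = wells lacking protein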
GFP quench DR: GFP fluorescence inhibitors and quenchers, dose response, artefact control for Rin1-Abl interaction inhibitor project, biochemical; AID 602182, 2012; 230 tested, under 10 active; GFP fluorescence interference/quenching counterscreen; IC50, µM; shares compounds with Rin1 Abl inh; call rule not given here;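 further: ABL1-eGFP fusion protein alone without its RIN1 binding partner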
The depositor's hits bear a star. The list is not random: actives were taken first. Their share in the collection is about 1.9%. Unless noted, no stated cut-off is given here; in the data, active means inhibition above about 6.5%; inactive means the rest.

`Cn1c(SCC(=O)Nc2ccc3[nH]c(=O)[nH]c3c2)nnc1-c1ccccc1` gave MBD2 DNA inh 9, Rin1 Abl inh -3, UHRF1 binding 5, LEDGF integ inh 2 and TDP2 inh -5.
Cc1nnc(SCCOc2ccccc2)s1 was read as MBD2 DNA inh -1, Rin1 Abl inh 11*, UHRF1 binding 0, LEDGF integ inh -1, TDP2 inh 6, Rin1-Abl confirm 7.9* and GFP quencher 1.
COC(=O)c1ccc(S(=O)(=O)N2CCC(NC(=O)Cc3cccc(C)c3)CC2)cc1 was read as MBD2 DNA inh 0, UHRF1 binding 4, LEDGF integ inh 2 and TDP2 inh -2.
`CCOC(=O)C1(Cc2ccccc2C#N)CCCCC1=O` (configuration not stated) gave MBD2 DNA inh 6, Rin1 Abl inh -1, UHRF1 binding 1, LEDGF integ inh -2 and TDP2 inh 6.
For CCOC(=O)N1CCC(N2C(=O)c3ccccc3C2Nc2ccc(S(=O)(=O)N(CC)CC)cc2)CC1 (configuration not stated) the results were MBD2 DNA inh -3, Rin1 Abl inh 11*, UHRF1 binding -4, LEDGF integ inh -1, TDP2 inh -7, Rin1-Abl confirm 10* and GFP quencher 1.
Cc1ccc(C(=O)Nc2ccc(O)cc2C(=O)O)cc1C was read as MBD2 DNA inh 7, Rin1 Abl inh 27*, UHRF1 binding 3, LEDGF integ inh -1, TDP2 inh 7, Rin1-Abl confirm 16* and GFP quencher 0.
`O=C(Cc1ccc(NC(=O)C2CCN(C(=O)C3CCCC3)CC2)cc1)Nc1cccc(C(=O)N2CCCCC2)c1` gave MBD2 DNA inh -1, Rin1 Abl inh 17*, UHRF1 binding -1, LEDGF integ inh 4, TDP2 inh -6, Rin1-Abl confirm 17*, GFP quencher 0 and GFP quench DR >68.
O=C(COc1ccc(Cl)cc1Br)OCC(=O)c1ccc[nH]1 was read as MBD2 DNA inh 0, Rin1 Abl inh 8.3*, UHRF1 binding 1, LEDGF integ inh -3, TDP2 inh 8, Rin1-Abl confirm -1 and GFP quencher 3.
`O=C(C1CCC(C(=O)N2CCCCC2)CC1)N1CCCCC1` (configuration not stated) gave MBD2 DNA inh 0, Rin1 Abl inh 6.2*, UHRF1 binding 5, LEDGF integ inh -3, TDP2 inh 2, Rin1-Abl confirm -1 and GFP quencher -1.
O=C(C[C@H]1C[C@@H]2c3cc(NC(=O)c4cccnc4)ccc3O[C@@H]2[C@H](CO)O1)NCc1ccncc1 was read as MBD2 DNA inh -3, Rin1 Abl inh -2, UHRF1 binding 0, LEDGF integ inh 4 and TDP2 inh 2.
Screening CCN(CC)C(=O)CC[C@H]1CC[C@]2(CCCN(Cc3ccncc3)C2)O1 returned MBD2 DNA inh -7, UHRF1 binding -3, LEDGF integ inh -2 and TDP2 inh -1.
Screening O=C1N(c2cccc(Cl)c2)C(c2ccc(Cl)cc2)N2CCCN12 (configuration not stated) returned MBD2 DNA inh -1, Rin1 Abl inh 11*, UHRF1 binding 8, LEDGF integ inh 3, TDP2 inh -8, Rin1-Abl confirm 18*, GFP quencher -2 and GFP quench DR >68.
C/C(CC(=O)Nc1ccccn1)=N\NC(=O)c1ccc2ccccc2c1 was read as MBD2 DNA inh -1, Rin1 Abl inh 1, UHRF1 binding -7, LEDGF integ inh -2 and TDP2 inh 3.
C/C(=N\Nc1ccc(C(F)(F)F)cc1[N+](=O)[O-])C1CC1 was read as MBD2 DNA inh 0, Rin1 Abl inh 3, UHRF1 binding 2, LEDGF integ inh 0 and TDP2 inh -2.
For CN1CCN(c2ccc(CNC(=O)C3Cc4c(-c5ccc6c(c5)OCO6)ccnc4O3)cc2)CC1 (configuration not stated) the results were MBD2 DNA inh 1, Rin1 Abl inh 15*, UHRF1 binding 5, LEDGF integ inh -4, TDP2 inh -7, Rin1-Abl confirm 14* and GFP quencher -2.
`CCOC(=O)[C@@]12CCCC=C1N(CCc1ccc(Cl)cc1)C(=O)[C@H]2CC(=O)N1CCOCC1` gave MBD2 DNA inh 0, UHRF1 binding -1, LEDGF integ inh -2 and TDP2 inh -2.
Screening C=CCc1cc(/C=C2/NC(=O)N(CC)C2=O)cc(OCC)c1OCc1ccc(C(=O)O)cc1 returned MBD2 DNA inh 1, Rin1 Abl inh -3, UHRF1 binding 8, LEDGF integ inh -1 and TDP2 inh 0.
Screening O=C1N(c2cccc(Cl)c2)C(c2ccccc2)N2CCCN12 (configuration not stated) returned MBD2 DNA inh -3, Rin1 Abl inh 17*, UHRF1 binding 7, LEDGF integ inh 3, TDP2 inh -1, Rin1-Abl confirm 24*, GFP quencher -1 and GFP quench DR >68.
`COc1cc2nc(Nc3cccc(F)c3)nc(N)c2cc1OC` gave MBD2 DNA inh -2, Rin1 Abl inh 8.9*, UHRF1 binding 1, LEDGF integ inh -4, TDP2 inh 2, Rin1-Abl confirm 13* and GFP quencher 1.
`CCC(C)NS(=O)(=O)c1ccc(S(=O)(=O)N(CC(=O)Nc2ccccc2)Cc2ccco2)cc1` (configuration not stated) gave MBD2 DNA inh -2, Rin1 Abl inh 4.8*, UHRF1 binding -2, LEDGF integ inh 9, TDP2 inh -9, Rin1-Abl confirm 0 and GFP quencher 0.
For CCCN1C(=O)c2n[nH]c(C(C)C)c2C1c1cccc(C(F)(F)F)c1 (configuration not stated) the results were MBD2 DNA inh -3, UHRF1 binding -2, LEDGF integ inh 0 and TDP2 inh 5.
Screening CC(=O)Nc1cc(OC(C)=O)c2nonc2c1OC(C)=O returned MBD2 DNA inh 19*, Rin1 Abl inh 16*, UHRF1 binding 15, LEDGF integ inh 39*, TDP2 inh 98*, Rin1-Abl confirm 0 and GFP quencher 5.
Oc1ccc(CN2CCc3ccccc3C2)c2cccnc12 was read as MBD2 DNA inh -3, Rin1 Abl inh 28*, UHRF1 binding -6, LEDGF integ inh -8, TDP2 inh -6, Rin1-Abl confirm 7.6* and GFP quencher 1.
